In ChEMBL document CHEMBL4130356, “Design, synthesis and 2D QSAR study of novel pyridine and quinolone hydrazone derivatives as potential antimicrobial and antitubercular agents” (Eur J Med Chem, 2017):
In brackets after ≈: the same amount, converted by molar mass. Activity calls are given as the source filed them. The rule behind the calls is not given here.

Key:
Pseudomonas aeruginosa [1] = conditions: RCMB 010043, 100 ug/ml
Aspergillus fumigatus [2] = test: Antimicrobial activity against Aspergillus fumigatus RCMB 02568 assessed as diameter of zone inhibition at 100 ug/ml after 48 hrs by agar well diffusion assay; assay type: functional; conditions: for zone of inhibition at 100 µg/mL: RCMB 02568, 48 h, read-out: DIZ
Procedure, shortened: (§1)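 Agar well diffusion on malt agar plates seeded with the fungus, using 1 cm wells. Plates were held at 4°C for 1 h for diffusion, then incubated at 28°C. Inhibition zone diameters were measured at 48 h. Amphotericin B was the positive control. Run in triplicate, with the mean zone reported.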

Staphylococcus aureus [3] = test: Antimicrobial activity against Staphylococcus aureus RCMB 010028 assessed as diameter of zone inhibition at 100 ug/ml after 24 hrs by agar well diffusion assay; assay type: functional; conditions: for zone of inhibition at 100 µg/mL: RCMB 010028, 24 h, read-out: DIZ
Procedure, shortened: (§2)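 Agar well diffusion on nutrient agar plates seeded with the bacterium, using 1 cm wells. Plates were held at 4°C for 1 h for diffusion, then incubated at 37°C. Inhibition zone diameters were measured at 24 h. Ciprofloxacin was the positive control. Run in triplicate, with the mean zone reported.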

Escherichia coli [4] = test: Antimicrobial activity against Escherichia coli RCMB 010052 after 24 hrs by serial dilution method; assay type: functional; conditions: RCMB 010052, 24 h
Procedure, shortened: (§3)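 Serial twofold dilution in microtiter plates starting from a 100 mmol stock in DMSO; final concentrations 125 down to 0.12 […]. Incubated at 37°C and read on a microplate reader after 24 h. Ciprofloxacin was the reference. Run in triplicate, with the average taken. MIC was the lowest concentration inhibiting growth.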

Escherichia coli [5] = test: Antimicrobial activity against Escherichia coli RCMB 010052 assessed as diameter of zone inhibition at 100 ug/ml after 24 hrs by agar well diffusion assay; assay type: functional; conditions: for zone of inhibition at 100 µg/mL: RCMB 010052, 24 h, read-out: DIZ
Procedure, shortened: as §2

[6] = test system: Mycobacterium tuberculosis; test: Antimycobacterial activity against Mycobacterium tuberculosis RCMB 010126 clinical isolate after 7 days by MABA; assay type: functional
Procedure, shortened: (§4)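 Inoculum from fresh LJ culture resuspended in 7H9-S broth with casitone, glycerol and OADC, adjusted to McFarland No. 1 and diluted 1:20. Serial two-fold compound dilutions in 7H9-S; isoniazid reference. Incubated 7 days at 37°C in air, then Alamar blue added and incubated overnight. Percent inhibition = 1 − (test well/growth-control mean) × 100; MIC = lowest concentration preventing blue-to-pink change.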

Streptococcus pneumoniae [7] = test: Antimicrobial activity against Streptococcus pneumoniae RCMB 010010 after 24 hrs by serial dilution method; assay type: functional; conditions: RCMB 010010, 24 h
Procedure, shortened: as §3

Candida albicans [8] = test: Antimicrobial activity against Candida albicans RCMB 05036 assessed as diameter of zone inhibition at 100 ug/ml after 48 hrs by agar well diffusion assay; assay type: functional; conditions: for zone of inhibition at 100 µg/mL: RCMB 05036, 48 h, read-out: DIZ
Procedure, shortened: as §1

Streptococcus pneumoniae [9] = test: Antimicrobial activity against Streptococcus pneumoniae RCMB 010010 assessed as diameter of zone inhibition at 100 ug/ml after 24 hrs by agar well diffusion assay; assay type: functional; conditions: for zone of inhibition at 100 µg/mL: RCMB 010010, 24 h, read-out: DIZ
Procedure, shortened: as §2

[10] = test system: Mycobacterium tuberculosis; test: Antimycobacterial activity against Mycobacterium tuberculosis RCMB 010126 clinical isolate assessed as inhibition zone after 7 days by MABA; assay type: functional
Procedure, shortened: as §4

Pseudomonas aeruginosa [11] = conditions: RCMB 010043
Staphylococcus aureus [12] = test: Antimicrobial activity against Staphylococcus aureus RCMB 010028 after 24 hrs by serial dilution method; assay type: functional; conditions: RCMB 010028, 24 h
Procedure, shortened: as §3

Candida albicans [13] = test: Antimicrobial activity against Candida albicans RCMB 05036 after 48 hrs by serial dilution method; assay type: functional; conditions: RCMB 05036, 48 h
Procedure, shortened: as §3, with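 “28°C” for “37°C”, “48” for “24”, “Amphotericin B” for “Ciprofloxacin”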

Aspergillus fumigatus [14] = test: Antimicrobial activity against Aspergillus fumigatus RCMB 02568 after 48 hrs by serial dilution method; assay type: functional; conditions: RCMB 02568, 48 h
Procedure, shortened: as §3, with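 “28°C” for “37°C”, “48” for “24”, “Amphotericin B” for “Ciprofloxacin”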

[15] = Mycobacterium tuberculosis, RCMB 010126, 168 h

## COc1cc(/C=N/NC(=O)c2c[nH]c3ccc(Cl)cc3c2=O)cc(OC)c1OC
Pseudomonas aeruginosa [1]
  DIZ: inactive
Aspergillus fumigatus [2]
  zone of inhibition at 100 µg/mL: 18.1 mm
Staphylococcus aureus [3]
  zone of inhibition at 100 µg/mL: 17.3 mm
Escherichia coli [4]
  MIC: 3.9 µg/mL (≈ 9.38 µM)
Escherichia coli [5]
  zone of inhibition at 100 µg/mL: 19.3 mm
[6]
  MIC: inactive
Streptococcus pneumoniae [7]
  MIC: 7.81 µg/mL (≈ 18.8 µM)
Candida albicans [8]
  zone of inhibition at 100 µg/mL: 16.3 mm
Streptococcus pneumoniae [9]
  zone of inhibition at 100 µg/mL: 18.4 mm
[10]
  inhibition zone (IZ): inactive
Pseudomonas aeruginosa [11]
  MIC: inactive
Staphylococcus aureus [12]
  MIC: 15.6 µg/mL (≈ 37.6 µM)
Candida albicans [13]
  MIC: 31.2 µg/mL (≈ 75.2 µM)
Aspergillus fumigatus [14]
  MIC: 7.81 µg/mL (≈ 18.8 µM)

## COc1ccc(/C=N/NC(=O)c2c[nH]c3cc(Cl)ccc3c2=O)cc1OC
Pseudomonas aeruginosa [1]
  DIZ: inactive
Aspergillus fumigatus [2]
  zone of inhibition at 100 µg/mL: 20.3 mm
Staphylococcus aureus [3]
  zone of inhibition at 100 µg/mL: 20.6 mm
Escherichia coli [4]
  MIC: 3.9 µg/mL (≈ 10.1 µM)
Escherichia coli [5]
  zone of inhibition at 100 µg/mL: 20.3 mm
[6]
  MIC: inactive
Streptococcus pneumoniae [7]
  MIC: 15.6 µg/mL (≈ 40.5 µM)
Candida albicans [8]
  zone of inhibition at 100 µg/mL: 16.2 mm
Streptococcus pneumoniae [9]
  zone of inhibition at 100 µg/mL: 17.3 mm
[10]
  inhibition zone (IZ): inactive
Pseudomonas aeruginosa [11]
  MIC: inactive
Staphylococcus aureus [12]
  MIC: 1.95 µg/mL (≈ 5.05 µM)
Candida albicans [13]
  MIC: 31.2 µg/mL (≈ 81 µM)
Aspergillus fumigatus [14]
  MIC: 3.9 µg/mL (≈ 10.1 µM)

## Cc1nc(-c2ccc(Cl)cc2)ccc1C(=O)N/N=C/c1ccc(Cl)cc1Cl
Pseudomonas aeruginosa [1]
  DIZ: inactive
Aspergillus fumigatus [2]
  zone of inhibition at 100 µg/mL: 19.3 mm
Staphylococcus aureus [3]
  zone of inhibition at 100 µg/mL: 19.3 mm
Escherichia coli [4]
  MIC: 1.95 µg/mL (≈ 4.66 µM)
Escherichia coli [5]
  zone of inhibition at 100 µg/mL: 21.3 mm
[6]; [15]
  MIC: 12.5 µg/mL (≈ 29.8 µM)
Streptococcus pneumoniae [7]
  MIC: 1.95 µg/mL (≈ 4.66 µM)
Candida albicans [8]
  zone of inhibition at 100 µg/mL: 17.4 mm
Streptococcus pneumoniae [9]
  zone of inhibition at 100 µg/mL: 21.3 mm
[10]
  inhibition zone (IZ): 35.38 mm
Pseudomonas aeruginosa [11]
  MIC: inactive
Staphylococcus aureus [12]
  MIC: 3.9 µg/mL (≈ 9.31 µM)
Candida albicans [13]
  MIC: 15.6 µg/mL (≈ 37.3 µM)
Aspergillus fumigatus [14]
  MIC: 3.9 µg/mL (≈ 9.31 µM)

## O=C(N/N=C/c1ccc(Cl)cc1)c1c[nH]c2ccc(Cl)cc2c1=O
Pseudomonas aeruginosa [1]
  DIZ: inactive
Aspergillus fumigatus [2]
  zone of inhibition at 100 µg/mL: 16.3 mm
Staphylococcus aureus [3]
  zone of inhibition at 100 µg/mL: 15.3 mm
Escherichia coli [4]
  MIC: 1.95 µg/mL (≈ 5.41 µM)
Escherichia coli [5]
  zone of inhibition at 100 µg/mL: 20.6 mm
[6]; [15]
  MIC: 99.8 µg/mL (≈ 277 µM)
Streptococcus pneumoniae [7]
  MIC: 15.6 µg/mL (≈ 43.4 µM)
Candida albicans [8]
  zone of inhibition at 100 µg/mL: 13.6 mm
Streptococcus pneumoniae [9]
  zone of inhibition at 100 µg/mL: 17.3 mm
[10]
  inhibition zone (IZ): 17.8 mm
Pseudomonas aeruginosa [11]
  MIC: inactive
Staphylococcus aureus [12]
  MIC: 31.2 µg/mL (≈ 86.8 µM)
Candida albicans [13]
  MIC: 62.5 µg/mL (≈ 174 µM)
Aspergillus fumigatus [14]
  MIC: 31.2 µg/mL (≈ 86.8 µM)

## Cc1ccc(/C=N/NC(=O)c2ccc(-c3ccc(Cl)cc3)nc2C)cc1
Pseudomonas aeruginosa [1]
  DIZ: inactive
Aspergillus fumigatus [2]
  diameter of the inhibition zone (DIZ): inactive
Staphylococcus aureus [3]
  diameter of the inhibition zone (DIZ): inactive
Escherichia coli [5]
  diameter of the inhibition zone (DIZ): inactive
[6]; [15]
  MIC: 49.9 µg/mL (≈ 137 µM)
Candida albicans [8]
  diameter of the inhibition zone (DIZ): inactive
Streptococcus pneumoniae [9]
  diameter of the inhibition zone (DIZ): inactive
[10]
  inhibition zone (IZ): 26.35 mm

## Cc1nc(-c2cccc(Cl)c2)ccc1C(=O)N/N=C/c1ccc(Cl)cc1Cl
Pseudomonas aeruginosa [1]
  DIZ: inactive
Aspergillus fumigatus [2]
  diameter of the inhibition zone (DIZ): inactive
Staphylococcus aureus [3]
  zone of inhibition at 100 µg/mL: 11.4 mm
Escherichia coli [5]
  diameter of the inhibition zone (DIZ): inactive
[6]; [15]
  MIC: 6.24 µg/mL (≈ 14.9 µM)
Candida albicans [8]
  diameter of the inhibition zone (DIZ): inactive
Streptococcus pneumoniae [9]
  zone of inhibition at 100 µg/mL: 19.3 mm
[10]
  inhibition zone (IZ): 41.98 mm

## O=C(N/N=C/c1ccc(Cl)cc1Cl)c1c[nH]c2ccc(Cl)cc2c1=O
Pseudomonas aeruginosa [1]
  DIZ: inactive
Aspergillus fumigatus [2]
  zone of inhibition at 100 µg/mL: 16.9 mm
Staphylococcus aureus [3]
  zone of inhibition at 100 µg/mL: 15.7 mm
Escherichia coli [4]
  MIC: 1.95 µg/mL (≈ 4.94 µM)
Escherichia coli [5]
  zone of inhibition at 100 µg/mL: 20.7 mm
[6]; [15]
  MIC: 99.8 µg/mL (≈ 253 µM)
Streptococcus pneumoniae [7]
  MIC: 7.81 µg/mL (≈ 19.8 µM)
Candida albicans [8]
  zone of inhibition at 100 µg/mL: 14.1 mm
Streptococcus pneumoniae [9]
  zone of inhibition at 100 µg/mL: 17.5 mm
[10]
  inhibition zone (IZ): 18.3 mm
Pseudomonas aeruginosa [11]
  MIC: inactive
Staphylococcus aureus [12]
  MIC: 15.6 µg/mL (≈ 39.6 µM)
Candida albicans [13]
  MIC: 62.5 µg/mL (≈ 158 µM)
Aspergillus fumigatus [14]
  MIC: 15.6 µg/mL (≈ 39.6 µM)

## Cc1ccc(/C=N/NC(=O)c2c[nH]c3cc(Cl)ccc3c2=O)cc1
Pseudomonas aeruginosa [1]
  DIZ: inactive
Aspergillus fumigatus [2]
  zone of inhibition at 100 µg/mL: 13.7 mm
Staphylococcus aureus [3]
  zone of inhibition at 100 µg/mL: 14.4 mm
Escherichia coli [4]
  MIC: 62.5 µg/mL (≈ 184 µM)
Escherichia coli [5]
  zone of inhibition at 100 µg/mL: 15 mm
[6]
  MIC: inactive
Streptococcus pneumoniae [7]
  MIC: 62.5 µg/mL (≈ 184 µM)
Candida albicans [8]
  zone of inhibition at 100 µg/mL: 14.5 mm
Streptococcus pneumoniae [9]
  zone of inhibition at 100 µg/mL: 13.9 mm
[10]
  inhibition zone (IZ): inactive
Pseudomonas aeruginosa [11]
  MIC: inactive
Staphylococcus aureus [12]
  MIC: 62.5 µg/mL (≈ 184 µM)
Candida albicans [13]
  MIC: 62.5 µg/mL (≈ 184 µM)
Aspergillus fumigatus [14]
  MIC: 62.5 µg/mL (≈ 184 µM)

## COc1ccc(/C=N/NC(=O)c2c[nH]c3ccc(Cl)cc3c2=O)cc1OC
Pseudomonas aeruginosa [1]
  DIZ: inactive
Aspergillus fumigatus [2]
  zone of inhibition at 100 µg/mL: 18.4 mm
Staphylococcus aureus [3]
  zone of inhibition at 100 µg/mL: 17.2 mm
Escherichia coli [4]
  MIC: 1.95 µg/mL (≈ 5.05 µM)
Escherichia coli [5]
  zone of inhibition at 100 µg/mL: 21.3 mm
[6]; [15]
  MIC: 25 µg/mL (≈ 64.7 µM)
Streptococcus pneumoniae [7]
  MIC: 3.9 µg/mL (≈ 10.1 µM)
Candida albicans [8]
  zone of inhibition at 100 µg/mL: 16.9 mm
Streptococcus pneumoniae [9]
  zone of inhibition at 100 µg/mL: 19.1 mm
[10]
  inhibition zone (IZ): 31.25 mm
Pseudomonas aeruginosa [11]
  MIC: inactive
Staphylococcus aureus [12]
  MIC: 15.6 µg/mL (≈ 40.5 µM)
Candida albicans [13]
  MIC: 15.6 µg/mL (≈ 40.5 µM)
Aspergillus fumigatus [14]
  MIC: 7.81 µg/mL (≈ 20.2 µM)
